Measured values as given in ChEMBL document CHEMBL5131497, “Design, Synthesis, and Characterization of TNP-2198, a Dual-Targeted Rifamycin-Nitroimidazole Conjugate with Potent Activity against Microaerophilic and Anaerobic Bacterial Pathogens” (J Med Chem, 2022).
Values after ≈ are worked out from the molar mass of the structure shown. Active and inactive are the calls of the source. The rule behind the calls is not given here.

Tests used:
[1] = system: Gardnerella vaginalis; assay: Antibacterial activity against Gardnerella vaginalis clinical isolate USA; type: functional
[2] = system: Gardnerella vaginalis; assay: Antibacterial activity against Gardnerella vaginalis clinical isolate China; type: functional
[3] = system: Actinomyces naeslundii; assay: Antibacterial activity against Actinomyces naeslundii ATCC 1210; type: functional
[4] = system: Clostridioides difficile; assay: Antibacterial activity against Clostridioides difficile clinical isolate USA; type: functional
[5] = system: Helicobacter pylori; assay: Antibacterial activity against Helicobacter pylori clinical isolate China; type: functional
[6] = system: Staphylococcus aureus; assay: Antibacterial activity against Staphylococcus aureus ATCC 29213; type: functional
[7] = system: Helicobacter pylori; assay: Antibacterial activity against rifampicin-resistant Helicobacter pylori CB1614 harboring rpoBL525I/D530N mutant measured after 5 days by agar dilution method; type: functional; settings: CB1614, 120 h, time 5 day
Procedure, shortened: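 Agar dilution per CLSI. Wild-type ATCC 700392 (CB1531) and its derivatives carry defined resistance determinants. Drugs, alone or in 1:1 molar mixtures, were diluted 2-fold from 100× stocks into Mueller–Hinton agar with aged (≥2 weeks) sheep blood (5% v/v). MIC read after 5 days at 35 °C under microaerobic conditions from a campylobacter gas-generating system.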

[8] = system: Clostridioides difficile; assay: Antibacterial activity against fluoroquinolone-resistant Clostridioides difficile CB1941 harboring gyrAD71Y/T82A mutant measured after 3 days; type: functional; settings: CB1941, 72 h, time 3 day
[9] = system: Clostridioides difficile; assay: Antibacterial activity against rifampicin/fluoroquinolone-resistant Clostridioides difficile CB1942 harboring rpoBQ489K/gyrAD71Y/T82A mutant measured after 3 days; type: functional; settings: CB1942, 72 h, time 3 day
[10] = system: Helicobacter pylori; assay: Bactericidal activity against Helicobacter pylori ATCC 700824 assessed as reduction in CFU at 4 to 16 times MIC by time kill assay; type: functional, organism-based
[11] = system: Bacteroides ovatus; assay: Antibacterial activity against metronidazole-resistant Bacteroides ovatus MMX 3504; type: functional
[12] = system: Bifidobacterium breve; assay: Antibacterial activity against Bifidobacterium ATCC 15698; type: functional
[13] = system: Clostridioides difficile; assay: Antibacterial activity against rifampicin-resistant Clostridium difficile MMX 3587; type: functional
[14] = system: Fusobacterium nucleatum; assay: Antibacterial activity against Fusobacterium nucleatum ATCC 10953; type: functional
[15] = system: Fusobacterium nucleatum; assay: Antibacterial activity against Fusobacterium nucleatum ATCC 25586; type: functional
[16] = system: Peptostreptococcus sp.; assay: Antibacterial activity against Peptostreptococcus magnus ATCC 14956; type: functional
[17] = system: Prevotella bivia; assay: Antibacterial activity against metronidazole-resistant Prevotella bivia MMX 3454; type: functional
[18] = system: Prevotella disiens; assay: Antibacterial activity against Prevotella disiens MMX 3446; type: functional
[19] = Clearance in C57BL/6 mouse at 5 mg/kg, iv; type: ADME, organism-based; settings: in vivo
Procedure, shortened: (§1)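 Plasma PK after single intravenous or oral dosing. Mice C57BL/6 at 5 mg/kg IV or 20 mg/kg PO; Sprague–Dawley rats at 10 mg/kg IV or 50 mg/kg PO; beagle dogs at 5 mg/kg IV or 25 mg/kg PO. AUC reported in ng·h/mL. Clearance from the IV arms in mL/min·kg.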

[20] = Oral bioavailability in C57BL/6 mouse at 20 mg/kg; type: ADME, organism-based; settings: in vivo
[21] = Half life in Sprague-Dawley rat at 10 mg/kg, iv; type: ADME, organism-based; settings: in vivo
[22] = Clearance in Sprague-Dawley rat at 10 mg/kg, iv; type: ADME, organism-based; settings: in vivo; procedure, shortened: as §1
[23] = AUC in Sprague-Dawley rat at 10 mg/kg, iv; type: ADME, organism-based; parameters: dose 10 mg/kg, route iv; settings: in vivo; procedure, shortened: as §1
[24] = Tmax in Beagle dog at 25 mg/kg, po; type: ADME, organism-based, Canis lupus familiaris; settings: in vivo
[25] = Half life in Beagle dog at 25 mg/kg, po; type: ADME, organism-based, Canis lupus familiaris; settings: in vivo
Procedure, shortened: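 Single-dose PK of TNP-2198 was run in C57BL/6 mice (IV 5 mg/kg; PO 20 mg/kg) and beagle dogs (IV 5 mg/kg; PO 25 mg/kg). Terminal half-life (h) was derived from plasma profiles, together with Tmax, Vdss, CL, AUC and oral bioavailability.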

[26] = Clearance in Beagle dog at 5 mg/kg, iv; type: ADME, organism-based, Canis lupus familiaris; settings: in vivo; procedure, shortened: as §1
[27] = AUC in Beagle dog at 5 mg/kg, iv; type: ADME, organism-based, Canis lupus familiaris; parameters: dose 5 mg/kg, route iv; settings: in vivo; procedure, shortened: as §1
[28] = Oral bioavailability in Beagle dog at 25 mg/kg; type: ADME, organism-based, Canis lupus familiaris; settings: in vivo
[29] = Drug distribution in Sprague-Dawley rat plasma measured at 2 hrs; type: ADME, cell-free
Procedure, shortened: (§2)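 Sprague–Dawley rats were dosed with TNP-2198. Concentrations were measured in plasma (ng/mL) and in tissues or contents (ng/g) at 0.5, 2, 6, 12 and 24 h after dosing. Values below the limit of quantification are reported as BLOQ.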

[30] = Drug distribution in Sprague-Dawley rat plasma measured at 6 hrs; type: ADME, cell-free; procedure, shortened: as §2
[31] = Drug distribution in Sprague-Dawley rat plasma measured at 24 hrs; type: ADME, cell-free; settings: BLD = below limit of detection; procedure, shortened: as §2
[32] = Drug distribution in Sprague-Dawley rat vaginal secretion measured at 0.5 hrs; type: ADME, tissue-based, Vaginal fluid; settings: female, read-out: Ct; procedure, shortened: as §2
[33] = Drug distribution in Sprague-Dawley rat vaginal secretion measured at 12 hrs; type: ADME, tissue-based, Vaginal fluid; settings: female, read-out: Ct; procedure, shortened: as §2
[34] = Drug distribution in Sprague-Dawley rat vaginal tissue measured at 6 hrs; type: ADME, tissue-based, Vagina; settings: female, read-out: Ct; procedure, shortened: as §2
[35] = Drug distribution in Sprague-Dawley rat vaginal tissue measured at 24 hrs; type: ADME, tissue-based, Vagina; settings: in vivo, BLD = below limit of detection; procedure, shortened: as §2
[36] = Drug distribution in Sprague-Dawley rat brain measured at 12 hrs; type: ADME, tissue-based; settings: in vivo, BLD = below limit of detection; procedure, shortened: as §2
[37] = Drug distribution in Sprague-Dawley rat brain measured at 24 hrs; type: ADME, tissue-based; settings: in vivo, BLD = below limit of detection; procedure, shortened: as §2
[38] = Drug distribution in Sprague-Dawley rat ascites fluid measured at 0.5 hrs; type: ADME, tissue-based, Ascitic fluid; settings: read-out: Ct; procedure, shortened: as §2
[39] = Drug distribution in Sprague-Dawley rat ascites fluid measured at 24 hrs; type: ADME, tissue-based, Ascitic fluid; settings: in vivo, BLD = below limit of detection; procedure, shortened: as §2
[40] = Drug distribution in Sprague-Dawley rat gums measured at 2 hrs; type: ADME, tissue-based, Gingiva; settings: read-out: Ct; procedure, shortened: as §2
[41] = Drug distribution in Sprague-Dawley rat stomach tissue measured at 24 hrs; type: ADME, tissue-based; settings: read-out: Ct; procedure, shortened: as §2
[42] = Drug distribution in Sprague-Dawley rat large intestine tissue measured at 2 hrs; type: ADME, tissue-based; settings: read-out: Ct; procedure, shortened: as §2
[43] = Drug distribution in Sprague-Dawley rat large intestine tissue measured at 6 hrs; type: ADME, tissue-based; settings: read-out: Ct; procedure, shortened: as §2
[44] = Drug distribution in Sprague-Dawley rat large intestine tissue measured at 12 hrs; type: ADME, tissue-based; settings: read-out: Ct; procedure, shortened: as §2
[45] = system: Gardnerella vaginalis; assay: Resistance development in Gardnerella vaginalis MMX 5973 assessed as spontaneous resistance frequency using at 4.50 x 10^8 CFU inoculum at 0.5 ug/ml; type: functional; settings: dose 0.5 µg/ml
Procedure, shortened: (§3)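 Resistant colonies were counted at each drug concentration in two separate tests (test 1, test 2) and averaged. The spontaneous resistance frequency was taken from the mean colony count relative to the inoculum plated. Drug levels tested were 0.5, 1, 2 and 4 µg/mL, and a mutation prevention concentration (MPC) was also reported.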

[46] = system: Gardnerella vaginalis; assay: Resistance development in Gardnerella vaginalis MMX 5973 assessed as spontaneous resistance frequency using at 4.50 x 10^8 CFU inoculum at 1 ug/ml; type: functional; settings: dose 1 µg/ml; procedure, shortened: as §3
[47] = system: Gardnerella vaginalis; assay: Resistance development in Gardnerella vaginalis MMX 5973 assessed as spontaneous resistance frequency using at 4.50 x 10^8 CFU inoculum at 2 ug/ml; type: functional; settings: dose 2 µg/ml; procedure, shortened: as §3
[48] = system: Gardnerella vaginalis; assay: Resistance development in Gardnerella vaginalis MMX 5973 assessed as spontaneous resistance frequency using at 4.50 x 10^8 CFU inoculum at 4 ug/ml; type: functional; settings: dose 4 µg/ml; procedure, shortened: as §3
[49] = system: Clostridioides difficile; assay: Antibacterial activity against Clostridioides difficile BAA 1382; type: functional

## CO[C@H]1/C=C/O[C@@]2(C)Oc3c(C)c(O)c4c(c3C2=O)C2=NC3(CCN(CCn5c([N+](=O)[O-])cnc5C)CC3)NC2=C(NC(=O)/C(C)=C\C=C\[C@H](C)[C@H](O)[C@@H](C)[C@@H](O)[C@@H](C)[C@H](OC(C)=O)[C@@H]1C)C4=O [RIFASUTENIZOL]
[1]
  MIC: ≤ 4 ng/mL
  MIC90: 0.06 µg/mL (≈ 0.0636 µM)
[2]
  MIC: ≤ 4 ng/mL
  MIC90: 0.06 µg/mL (≈ 0.0636 µM)
[3]
  MIC: 1 ng/mL (≈ 0.00106 µM)
[4]
  MIC: 2 ng/mL (≈ 0.00212 µM)
  MIC90: 1 µg/mL (≈ 1.06 µM)
[5]
  MIC: ≤ 2 ng/mL
[6]
  MIC: 0.015 µg/mL (≈ 0.0159 µM)
[7]
  MIC: 0.125 µg/mL (≈ 0.132 µM)
[8]
  MIC: ≤ 2 ng/mL
[9]
  MIC: 0.06 µg/mL (≈ 0.0636 µM)
[10]
  Activity: Active
[11]
  MIC: 0.12 µg/mL (≈ 0.127 µM)
[12]
  MIC: 0.015 µg/mL (≈ 0.0159 µM)
[13]
  MIC: 0.25 µg/mL (≈ 0.265 µM)
[14]
  MIC: 0.12 µg/mL (≈ 0.127 µM)
[15]
  MIC: 1 ng/mL (≈ 0.00106 µM)
[16]
  MIC: 0.5 ng/mL (≈ 0.00053 µM)
[17]
  MIC: 0.015 µg/mL (≈ 0.0159 µM)
[18]
  MIC: 0.015 µg/mL (≈ 0.0159 µM)
[19]
  clearance: 23 mL/min/kg
[20]
  bioavailability: 20%
[21]
  half-life: 46.2 min
[22]
  clearance: 26 mL/min/kg
[23]
  AUC: 6490 ng·h/mL
[24]
  Tmax: 1.2 h
[25]
  half-life: 204 min
[26]
  clearance: 20 mL/min/kg
[27]
  AUC: 4530 ng·h/mL
[28]
  bioavailability: 65%
[29]
  concentration at 2 h: 2640 ng/mL
[30]
  concentration at 6 h: 1440 ng/mL
[31]
  Cp: Bld
[32]
  concentration at 0.5 h: 4190 ng/g
[33]
  concentration at 12 h: 366 ng/g
[34]
  concentration at 6 h: 2590 ng/g
[35]
  Ct: Bld
[36]
  Ct: Bld
[37]
  Ct: Bld
[38]
  concentration at 0.5 h: 2620 ng/g
[39]
  Ct: Bld
[40]
  concentration at 2 h: 6040 ng/g
[41]
  concentration at 24 h: 14.4 ng/g
[42]
  concentration at 2 h: 8410 ng/g
[43]
  concentration at 6 h: 3660 ng/g
[44]
  concentration at 12 h: 31.6 ng/g
[45]
  Activity: <2 10^-9No_unit
[46]
  Activity: <2 10^-9No_unit
[47]
  Activity: <2 10^-9No_unit
[48]
  Activity: <2 10^-9No_unit
[49]
  MIC: 0.25 ng/mL (≈ 0.000265 µM)
